In ChEMBL document CHEMBL3612001, “Design and discovery of 2-(4-(1H-tetrazol-5-yl)-1H-pyrazol-1-yl)-4-(4-phenyl)thiazole derivatives as cardiotonic agents via inhibition of PDE3” (Bioorg Med Chem, 2015):

Legend:
Cardiac atrium [1] = test: Cardiotonic activity in reserpine-pretreated and spontaneously beating rat atria assessed as inotropic activity by measuring contractile force at 100 uM (reference value: 100%); format: functional
Method in brief: (§1)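 Male Wistar rats (250–350 g) given reserpine 5 mg/kg ip 24 h before euthanasia under thiopental 80 mg/kg ip. Whole atria mounted in Krebs–Henseleit (95% O2/5% CO2, 35–37 °C, pH 7.35–7.45) at ~0.5 g resting tension, equilibrated 40–50 min. Used only if unresponsive to tyramine 1.5 μM. Compound added cumulatively (1–100 μM). Isometric force and rate recorded, six atria per compound.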

[2] = molecular target: cGMP-inhibited 3',5'-cyclic phosphodiesterase 3B (Homo sapiens, UniProt Q13370); test: Inhibition of human PDE3B using FAM-cAMP by fluorescence polarization assay
Method in brief: (§2)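 IMAP fluorescence polarization assay. 1 ng PDE3A or PDE3B with 100 nM FAM-cAMP in reaction buffer, 60 min at room temperature, then binding reagent (1:600) for 60 min. Read at ex 485/em 528 nm, duplicates. Activity scaled between no-enzyme FP (0%) and highest FP (100%). IC50 from sigmoidal fit over 0.01–100 µM.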

Cardiac atrium [3] = test: Toxic cardiotonic activity in reserpine-pretreated and spontaneously beating rat atria assessed as chronotropic activity by measuring contractile frequency rate at 1 uM (reference value: 100%); format: toxicity; method in brief: as §1
Cardiac atrium [4] = test: Toxic cardiotonic activity in reserpine-pretreated and spontaneously beating rat atria assessed as chronotropic activity by measuring contractile frequency rate at 100 uM (reference value: 100%); format: toxicity; method in brief: as §1
Cardiac atrium [5] = test: Toxic cardiotonic activity in reserpine-pretreated and spontaneously beating rat atria assessed as chronotropic activity by measuring contractile frequency rate at 10 uM (reference value: 100%); format: toxicity; method in brief: as §1
Cardiac atrium [6] = test: Cardiotonic activity in reserpine-pretreated and spontaneously beating rat atria assessed as inotropic activity by measuring contractile force at 10 uM (reference value: 100%); format: functional; method in brief: as §1
[7] = molecular target: cGMP-inhibited 3',5'-cyclic phosphodiesterase 3A (Homo sapiens, UniProt Q14432); test: Inhibition of human PDE3A using FAM-cAMP by fluorescence polarization assay; method in brief: as §2
Cardiac atrium [8] = test: Cardiotonic activity in reserpine-pretreated and spontaneously beating rat atria assessed as inotropic activity by measuring contractile force at 1 uM (reference value: 100%); format: functional; method in brief: as §1

Chain of cGMP-inhibited 3',5'-cyclic phosphodiesterase 3B (Q13370 whole entry): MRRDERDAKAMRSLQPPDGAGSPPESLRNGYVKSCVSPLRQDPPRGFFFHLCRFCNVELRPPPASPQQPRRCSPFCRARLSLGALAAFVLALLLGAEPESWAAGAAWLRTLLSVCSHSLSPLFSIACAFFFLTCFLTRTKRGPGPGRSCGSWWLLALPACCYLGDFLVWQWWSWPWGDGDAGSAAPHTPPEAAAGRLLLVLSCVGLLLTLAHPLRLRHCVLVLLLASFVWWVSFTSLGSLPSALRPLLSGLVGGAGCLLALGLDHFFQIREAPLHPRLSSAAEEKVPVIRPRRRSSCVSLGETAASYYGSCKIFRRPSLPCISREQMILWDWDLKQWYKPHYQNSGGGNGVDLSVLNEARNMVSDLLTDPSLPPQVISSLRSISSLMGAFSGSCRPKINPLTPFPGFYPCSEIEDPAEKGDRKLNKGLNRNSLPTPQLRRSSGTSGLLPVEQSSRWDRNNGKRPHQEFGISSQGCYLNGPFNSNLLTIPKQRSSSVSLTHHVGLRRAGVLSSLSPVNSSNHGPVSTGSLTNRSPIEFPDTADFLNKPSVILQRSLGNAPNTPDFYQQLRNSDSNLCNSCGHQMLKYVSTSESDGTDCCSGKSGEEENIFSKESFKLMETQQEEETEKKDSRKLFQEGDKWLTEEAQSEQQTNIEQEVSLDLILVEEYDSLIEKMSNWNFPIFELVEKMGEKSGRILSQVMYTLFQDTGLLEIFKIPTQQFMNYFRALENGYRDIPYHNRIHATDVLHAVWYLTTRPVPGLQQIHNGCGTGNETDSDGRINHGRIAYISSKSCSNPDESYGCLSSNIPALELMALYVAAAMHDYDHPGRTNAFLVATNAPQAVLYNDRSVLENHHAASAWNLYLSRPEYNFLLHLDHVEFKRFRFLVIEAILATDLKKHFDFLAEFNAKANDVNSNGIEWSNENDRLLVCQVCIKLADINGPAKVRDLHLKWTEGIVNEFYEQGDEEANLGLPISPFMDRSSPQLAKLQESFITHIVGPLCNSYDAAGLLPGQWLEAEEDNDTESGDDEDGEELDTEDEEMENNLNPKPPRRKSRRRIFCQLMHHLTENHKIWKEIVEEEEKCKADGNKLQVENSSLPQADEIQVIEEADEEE
Chain of cGMP-inhibited 3',5'-cyclic phosphodiesterase 3A (Q14432 whole entry): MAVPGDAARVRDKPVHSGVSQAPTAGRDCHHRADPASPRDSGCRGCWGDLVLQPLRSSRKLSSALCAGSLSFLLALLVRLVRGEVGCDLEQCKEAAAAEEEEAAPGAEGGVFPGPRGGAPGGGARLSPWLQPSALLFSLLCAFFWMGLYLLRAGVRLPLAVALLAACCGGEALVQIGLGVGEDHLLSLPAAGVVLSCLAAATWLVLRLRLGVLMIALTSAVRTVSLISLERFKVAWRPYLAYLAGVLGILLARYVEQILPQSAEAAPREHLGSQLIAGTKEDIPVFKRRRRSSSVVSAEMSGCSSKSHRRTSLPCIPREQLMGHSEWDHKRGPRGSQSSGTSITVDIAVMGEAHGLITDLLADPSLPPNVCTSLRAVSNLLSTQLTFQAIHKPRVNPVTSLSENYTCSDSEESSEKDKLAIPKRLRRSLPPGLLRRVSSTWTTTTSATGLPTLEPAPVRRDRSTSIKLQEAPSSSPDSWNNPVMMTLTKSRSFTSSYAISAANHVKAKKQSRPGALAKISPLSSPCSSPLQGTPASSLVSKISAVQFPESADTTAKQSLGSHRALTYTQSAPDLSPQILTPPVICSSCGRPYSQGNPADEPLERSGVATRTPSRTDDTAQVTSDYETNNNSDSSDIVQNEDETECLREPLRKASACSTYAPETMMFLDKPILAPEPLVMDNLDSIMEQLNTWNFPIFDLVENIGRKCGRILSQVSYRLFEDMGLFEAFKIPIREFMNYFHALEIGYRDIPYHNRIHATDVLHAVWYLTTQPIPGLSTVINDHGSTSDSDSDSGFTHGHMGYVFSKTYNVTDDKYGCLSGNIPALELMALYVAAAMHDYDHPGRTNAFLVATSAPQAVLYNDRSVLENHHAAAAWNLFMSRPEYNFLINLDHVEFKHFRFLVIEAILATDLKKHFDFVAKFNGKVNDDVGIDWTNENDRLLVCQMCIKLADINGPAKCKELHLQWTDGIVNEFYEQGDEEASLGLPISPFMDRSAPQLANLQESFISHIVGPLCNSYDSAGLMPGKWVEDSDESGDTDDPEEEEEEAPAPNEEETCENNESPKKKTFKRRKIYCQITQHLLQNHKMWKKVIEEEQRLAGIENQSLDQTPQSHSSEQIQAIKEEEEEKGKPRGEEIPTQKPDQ

| SMILES | Activity (Cardiac atrium [1]) [%] | IC50 [2] [µM] | Activity (Cardiac atrium [3]) [%] | Activity (Cardiac atrium [4]) [%] | Activity (Cardiac atrium [5]) [%] | Activity (Cardiac atrium [6]) [%] | IC50 [7] [µM] | Activity (Cardiac atrium [8]) [%] |
| --- | --- | --- | --- | --- | --- | --- | --- | --- |
| COc1ccc(C(=O)N2CCN(c3ccc4c(c3)CCC(=O)N4)CC2)cc1OC [VESNARINONE] | 150 | 14.5 | 105 | 121 | 112 | 125 | 11.2 | 105 |
| Clc1ccc(-c2csc(-n3cc(-c4nnn[nH]4)cn3)n2)cc1 | – | 3.83 | – | – | – | – | 2.45 | – |
